Experimental data as given in ChEMBL document CHEMBL4732157, “A theranostic probe of indoleamine 2,3-dioxygenase 1 (IDO1) for small molecule cancer immunotherapy” (Eur J Med Chem, 2021).
The source made the active and inactive calls. The calls are words filed in the database; no cut-off is given here.

Assays:
Escherichia coli = experiment: Binding affinity to Escherichia coli beta-galactosidase assessed as change in fluorescence intensity at 10 uM measured after 60 mins by fluorescence assay
In short: (§1)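 Selectivity panel: probe was incubated with each enzyme or biomolecule in 10 mM PBS, pH 7.4, containing 1% DMSO, for 60 min at room temperature. Fluorescence intensity was read at 532 nm with excitation at 465 nm.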

[1] = Binding affinity to GSH assessed as change in fluorescence intensity at 10 uM measured after 60 mins by fluorescence assay; in short: as §1
Trypsin (Homo sapiens) = Trypsin (Homo sapiens) (UniProt P07477+P07478+P35030); experiment: Binding affinity to trypsin (unknown origin) assessed as change in fluorescence intensity at 10 uM measured after 60 mins by fluorescence assay; type: protein assay; in short: as §1
CT26 [2] = experiment: Cytotoxicity against mouse CT26 cells assessed as reduction in cell viability measured after 72 hrs by CCK8 assay; type: cell-based; conditions: CT26, 72 h
In short: (§2)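 Log-phase HeLa or CT26 cells were seeded at 6 × 10³ per well and grown 24 h at 37 °C, 5% CO₂. Cells were treated with a concentration series in triplicate for 72 h. Medium was then replaced with medium containing 10% CCK8 and incubated a further 40 min.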

Albumin [3] = target: Albumin (Homo sapiens, UniProt P02768); experiment: Binding affinity to human serum albumin assessed as change in fluorescence intensity at 10 uM measured after 60 mins by fluorescence assay; type: ADME; conditions: isolated protein, 1 h; in short: as §1
Chain of Albumin (Homo sapiens, UniProt P02768) (P02768 whole entry): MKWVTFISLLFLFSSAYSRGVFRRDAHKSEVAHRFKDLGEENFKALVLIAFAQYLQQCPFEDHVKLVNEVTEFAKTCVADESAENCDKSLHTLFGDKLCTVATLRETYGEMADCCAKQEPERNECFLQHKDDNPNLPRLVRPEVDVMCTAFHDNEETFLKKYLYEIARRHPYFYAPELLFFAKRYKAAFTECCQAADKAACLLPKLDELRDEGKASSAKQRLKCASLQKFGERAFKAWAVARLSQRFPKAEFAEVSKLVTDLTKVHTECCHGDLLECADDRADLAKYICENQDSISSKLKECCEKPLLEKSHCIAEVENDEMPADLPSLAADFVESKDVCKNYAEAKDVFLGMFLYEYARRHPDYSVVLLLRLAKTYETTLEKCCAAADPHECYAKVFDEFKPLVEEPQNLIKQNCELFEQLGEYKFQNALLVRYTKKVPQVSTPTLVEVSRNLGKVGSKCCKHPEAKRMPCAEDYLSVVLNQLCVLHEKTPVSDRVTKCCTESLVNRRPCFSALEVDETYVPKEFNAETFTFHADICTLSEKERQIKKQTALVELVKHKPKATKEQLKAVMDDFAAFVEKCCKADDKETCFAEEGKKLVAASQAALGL

Albumin [4] = target: Albumin (Bos taurus, UniProt P02769); experiment: Binding affinity to bovine serum albumin assessed as change in fluorescence intensity at 10 uM measured after 60 mins by fluorescence assay; type: ADME; conditions: cattle, isolated protein, 1 h; in short: as §1
Chain of Albumin (Bos taurus, UniProt P02769) (P02769 whole entry): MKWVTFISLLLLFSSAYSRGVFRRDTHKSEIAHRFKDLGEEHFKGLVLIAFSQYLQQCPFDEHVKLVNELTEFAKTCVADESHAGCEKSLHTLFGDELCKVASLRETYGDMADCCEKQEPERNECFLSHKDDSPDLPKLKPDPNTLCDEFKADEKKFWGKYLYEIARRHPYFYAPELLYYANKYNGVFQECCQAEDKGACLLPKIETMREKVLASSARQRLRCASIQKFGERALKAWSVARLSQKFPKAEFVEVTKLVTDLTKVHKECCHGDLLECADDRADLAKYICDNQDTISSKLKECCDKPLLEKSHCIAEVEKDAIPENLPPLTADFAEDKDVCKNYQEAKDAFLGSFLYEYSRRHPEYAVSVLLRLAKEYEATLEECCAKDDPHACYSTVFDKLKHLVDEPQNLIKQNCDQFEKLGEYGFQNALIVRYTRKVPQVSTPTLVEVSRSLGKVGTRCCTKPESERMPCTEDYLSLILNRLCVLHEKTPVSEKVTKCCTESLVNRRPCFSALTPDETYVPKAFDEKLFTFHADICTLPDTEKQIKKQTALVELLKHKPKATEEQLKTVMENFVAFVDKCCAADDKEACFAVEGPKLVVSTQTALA

[5] = target: T1, Indoleamine 2,3-dioxygenase 1 (Homo sapiens, UniProt P14902); experiment: Inhibition of IDO1 in IFNgamma-stimulated human HeLa cells using tryptophan as substrate measured after 48 hrs
Target sequence in this assay (P14902 whole entry): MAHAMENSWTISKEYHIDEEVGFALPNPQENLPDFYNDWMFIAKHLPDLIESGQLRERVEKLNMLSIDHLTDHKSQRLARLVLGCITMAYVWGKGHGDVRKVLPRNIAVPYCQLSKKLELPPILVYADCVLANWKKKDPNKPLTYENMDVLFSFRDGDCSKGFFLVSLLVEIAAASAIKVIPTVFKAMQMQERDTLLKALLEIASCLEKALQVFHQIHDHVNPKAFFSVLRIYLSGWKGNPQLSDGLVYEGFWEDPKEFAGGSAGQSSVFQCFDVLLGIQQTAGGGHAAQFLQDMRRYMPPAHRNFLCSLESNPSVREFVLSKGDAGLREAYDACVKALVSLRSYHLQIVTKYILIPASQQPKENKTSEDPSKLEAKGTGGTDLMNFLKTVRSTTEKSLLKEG

HeLa = experiment: Cytotoxicity against human HeLa cells assessed as reduction in cell viability measured after 72 hrs by CCK8 assay; type: cell-based; in short: as §2
[6] = target: T1, Indoleamine 2,3-dioxygenase 1; experiment: Binding affinity to recombinant human IDO1 expressed in Escherichia coli BL21 (DE3) assessed as increase in fluorescence intensity at 10 uM measured after 60 mins by fluorescence assay relative to control
In short: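 Human IDO1 was expressed in E. coli BL21(DE3), induced with 0.4 mM IPTG at OD600 0.6 for 18 h at 18 °C, then purified on Ni column (0–250 mM imidazole gradient) and gel filtration. Probe was titrated with increasing IDO1 in 10 mM PBS, pH 7.4, 1% DMSO, for 60 min at room temperature. Fluorescence: excitation 465 nm, emission 532 nm. Detection limit was taken at signal-to-noise ratio 3.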
Target sequence in this assay (P14902 whole entry, looked up): as the sequence (P14902 whole entry) above

[7] = target: T1, Indoleamine 2,3-dioxygenase 1; experiment: Inhibition of recombinant human IDO1 expressed in Escherichia coli BL21 (DE3) using tryptophan as substrate
Target sequence in this assay (P14902 whole entry): as above

Homo sapiens = organism: Homo sapiens; experiment: Binding affinity to chymotrypsin (unknown origin) assessed as change in fluorescence intensity at 10 uM measured after 60 mins by fluorescence assay; in short: as §1
Aspergillus oryzae = experiment: Binding affinity to oryzae beta-galactosidase assessed as change in fluorescence intensity at 10 uM measured after 60 mins by fluorescence assay; in short: as §1
[8] = target: T1, Indoleamine 2,3-dioxygenase 1; experiment: Binding affinity to IDO1 in IFNgamma-stimulated human HeLa cells at 5 nM measured after 5 mins by Hoechst staining based confocal fluorescence imaging analysis
In short: (§3)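 Living HeLa cells, either unstimulated or stimulated with IFN-γ (50 ng/mL, 12 h), were stained with Hoechst for 20 min and then with probe for 5 min before confocal imaging in the green channel.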
Target sequence in this assay (P14902 whole entry, looked up): as the sequence (P14902 whole entry) above

Bos taurus = organism: Bos taurus; experiment: Binding affinity to bovine hemoglobin assessed as change in fluorescence intensity at 10 uM measured after 60 mins by fluorescence assay; in short: as §1
CT26 [9] = experiment: Antitumor activity against mouse CT26 cells implanted in BALB/c mouse assessed as tumor growth inhibition at 100 mg/kg, po administered daily for 12 days relative to control; type: functional; conditions: 288 h, time 12 day, read-out: TGI
In short: (§4)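 Female Balb/c mice, 4–5 weeks old, were inoculated subcutaneously in the right forelimb with 5 × 10⁵ log-phase CT26 cells in RPMI. Once tumors reached about 50 mm³, mice were randomized (n = 5 per group) and dosed orally at 100 mg/kg daily. Tumor length, width and body weight were recorded every other day, with V = ½ab². Mice were sacrificed when control tumors approached 2000 mm³. TGI = (Vcontrol − Vcompound)/Vcontrol at the last day. Data are mean ± SEM; Student's t-test.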

[10] = Toxicity in BALB/c mouse implanted with mouse CT26 cells assessed as loss of body weight at 100 mg/kg, po administered daily for 12 days measured every other day during compound dosing; type: organism-based; conditions: in vivo, 288 h, time 12 day; in short: as §4
[11] = target: T1, Indoleamine 2,3-dioxygenase 1; experiment: Binding affinity to IDO1 in IFNgamma-stimulated human HeLa cells at 5 nM measured after 5 mins in presence of IDO1 inhibitor epacadostat by Hoechst staining based confocal fluorescence imaging analysis; in short: as §3
Target sequence in this assay (P14902 whole entry, looked up): as the sequence (P14902 whole entry) above

[12] = Drug uptake in human HeLa cells at 5 nM measured after 5 mins by Hoechst staining based confocal fluorescence imaging analysis; type: ADME, cell-based; conditions: 0.005 µM; in short: as §3
[13] = Drug uptake in human HeLa cells at 3.5 nM measured after 5 mins by Hoechst staining based confocal fluorescence imaging analysis; type: ADME, cell-based; conditions: 0.0035 µM; in short: as §3
[14] = target: T1, Indoleamine 2,3-dioxygenase 1; experiment: Binding affinity to IDO1 in IFNgamma-stimulated human HeLa cells at 3.5 nM measured after 5 mins by Hoechst staining based confocal fluorescence imaging analysis; in short: as §3
Target sequence in this assay (P14902 whole entry, looked up): as the sequence (P14902 whole entry) above

[15] = target: T1, Indoleamine 2,3-dioxygenase 1; experiment: Binding affinity to IDO1 in IFNgamma-stimulated human HeLa cells at 3.5 nM measured after 5 mins in presence of IDO1 inhibitor epacadostat by Hoechst staining based confocal fluorescence imaging analysis; in short: as §3
Target sequence in this assay (P14902 whole entry, looked up): as the sequence (P14902 whole entry) above

Row | Activity (Escherichia coli) | Activity [1] | Activity (Trypsin (Homo sapiens)) | Activity (Albumin [3]) | Activity (Albumin [4]) | IC50 [5] | Activity [6] | IC50 [7] | Activity (Homo sapiens) | Activity (Aspergillus oryzae) | Activity [8] | Activity (Bos taurus) | Structure (SMILES) | IC50 (CT26 [2]) | IC50 (HeLa) | inhibition in vivo at 100 mg/kg (CT26 [9]) | other results
1 | inactive | inactive | inactive | Not Active | Not Active | > 5000 nM | inactive | 1320 nM | inactive | inactive | inactive | inactive | O=C(CNc1ccc([N+](=O)[O-])c2nonc12)NCCNc1nonc1/C(=N/O)Nc1ccc(F)c(Br)c1 | > 100000 nM | > 100000 nM |  | 
2 |  |  |  |  |  |  |  |  |  |  |  |  | NS(=O)(=O)NCCNc1nonc1/C(=N/O)Nc1ccc(F)c(Br)c1 [EPACADOSTAT] | > 100000 nM | > 100000 nM | 49% | 
3 | inactive | inactive | inactive | Not Active | Not Active | 10 nM |  | 12 nM | inactive | inactive | Active | inactive | O=C(CCNc1ccc([N+](=O)[O-])c2nonc12)NCCNc1nonc1/C(=N/O)Nc1ccc(F)c(Br)c1 | > 100000 nM | > 100000 nM | 46% | Activity [10]: Non-Toxic; fold change (FC) [6]: 5; Activity [11]: inactive; Drug uptake [12]: Not Active
4 | inactive | inactive | inactive | Not Active | Not Active | 15 nM | Active | 28 nM | inactive | inactive |  | inactive | O=[N+]([O-])c1ccc(NCCNc2nonc2/C(=N/O)Nc2ccc(F)c(Br)c2)c2nonc12 | > 100000 nM | > 100000 nM |  | Drug uptake [13]: Not Active; Activity [14]: Active; Activity [15]: inactive
